For the experiment, the target named is Perilipin-5 (Homo sapiens) + 1-acylglycerol-3-phosphate O-acyltransferase ABHD5 (Homo sapiens) (UniProt Q00G26+Q8WTS1). Description: inhibition of ABHD5 association with MLDP – biochemical, luminescence, dose response, round 3, late-stage follow-up (AID 652138). The conditions noted are these: split G. princeps luciferase complementation, 4 h. The method in brief:
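Material – split Gaussia princeps luciferase complementation, LucC-tagged ABHD5 with LucN-tagged MLDP · Probe or stimulus – MLDP-LucN lysate as binding partner · Incubation – 4 h at 25 °C plus 30 min readout step · Signal – coelenterazine luminescence · Read-out – IC50 from four-parameter fit of percent inhibition · Controls – DMSO as low control, 25 µM trans-chalcone as high control · Replication – triplicates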

The source made the active and inactive calls.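 How the source made its calls: active means IC50 at or below 10 µM, the dose giving half-maximal inhibition of the luminescence signal; inactive means IC50 above 10 µM.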

Perilipin-5 (Homo sapiens) + 1-acylglycerol-3-phosphate O-acyltransferase ABHD5 (Homo sapiens), sequence (Q00G26 whole entry, looked up): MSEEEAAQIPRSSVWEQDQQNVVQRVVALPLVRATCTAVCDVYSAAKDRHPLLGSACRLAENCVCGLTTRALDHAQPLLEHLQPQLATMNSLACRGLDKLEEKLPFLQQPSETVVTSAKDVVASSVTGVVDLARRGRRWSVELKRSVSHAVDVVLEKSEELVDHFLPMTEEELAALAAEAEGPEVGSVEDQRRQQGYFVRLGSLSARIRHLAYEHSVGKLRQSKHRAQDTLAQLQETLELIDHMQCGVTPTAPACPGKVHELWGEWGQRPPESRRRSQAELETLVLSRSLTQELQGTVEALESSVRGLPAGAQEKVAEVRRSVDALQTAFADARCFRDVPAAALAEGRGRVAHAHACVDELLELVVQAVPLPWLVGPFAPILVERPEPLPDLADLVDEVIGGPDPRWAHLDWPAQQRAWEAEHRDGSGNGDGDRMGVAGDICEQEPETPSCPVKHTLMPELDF
Perilipin-5 (Homo sapiens) + 1-acylglycerol-3-phosphate O-acyltransferase ABHD5 (Homo sapiens), sequence (Q8WTS1 whole entry, looked up): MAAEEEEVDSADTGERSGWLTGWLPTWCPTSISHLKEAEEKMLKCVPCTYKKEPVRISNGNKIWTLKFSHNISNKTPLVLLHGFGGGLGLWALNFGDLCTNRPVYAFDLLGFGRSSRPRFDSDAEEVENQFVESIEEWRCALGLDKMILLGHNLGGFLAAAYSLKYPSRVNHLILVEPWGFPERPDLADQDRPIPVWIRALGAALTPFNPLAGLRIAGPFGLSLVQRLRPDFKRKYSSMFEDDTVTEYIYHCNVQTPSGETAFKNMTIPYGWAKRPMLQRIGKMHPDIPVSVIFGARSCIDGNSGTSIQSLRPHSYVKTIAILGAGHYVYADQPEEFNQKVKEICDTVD

For orientation: IC50 means the concentration at which inhibition is half-maximal. As to `Cc1ccc2c(CC(=O)N3CCN(S(=O)(=O)c4ccc5c(c4)OCCO5)CC3)coc2c1`, the IC50 entry is “inactive”.

Consider `CCCCNC(=O)Nc1ccc2c(c1)N(C)C(=O)c1ccccc1S2`, for which the IC50 result was “inactive”.

Turning to `CCCCCCNC(=O)Nc1ccc2c(c1)N(C)C(=O)c1ccccc1S2`, the concentration for half-maximal inhibition (IC50) is 4.71 µM.

For the compound `CN1C(=O)c2ccccc2Sc2ccc(NC(=O)NCCCc3ccccc3)cc21`, the half-inhibitory concentration (IC50) is 4.04 µM.

Regarding `CCCCCNC(=O)Nc1ccc2c(c1)N(C)C(=O)c1ccccc1S2`, the IC50 is 3.32 µM.

As for `CCCCCCCNC(=O)Nc1ccc2c(c1)N(C)C(=O)c1ccccc1S2`, the IC50 was 7.78 µM.
